According to ChEMBL document CHEMBL3826935, “Synthesis and Pharmacology of (Pyridin-2-yl)methanol Derivatives as Novel and Selective Transient Receptor Potential Vanilloid 3 Antagonists” (J Med Chem, 2016):

Key:
Liver microsome [1] = experiment: Unbound intrinsic clearance in rat liver microsomes after 5 hrs by LC-MS/MS analysis; type: ADME
In short: (§1)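 Microsomal stability run in an automated high-throughput plate format. Intrinsic clearance corrected for nonspecific microsomal binding using measured unbound fraction (fu,mic), reported as unbound Clint in L/h/kg.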

Liver microsome [2] = experiment: Unbound intrinsic clearance in human liver microsomes after 5 hrs by LC-MS/MS analysis; type: ADME; in short: as §1
[3] = molecular target: T1, Transient receptor potential cation channel subfamily V member 3 (Homo sapiens) (UniProt Q8NET8); experiment: Antagonist activity at human TRPV3 expressed in recombinant HEK293 cells assessed as inhibition of 2-APB induced calcium flux by FLIPR analysis; type: cell-based
T1 sequence (whole entry): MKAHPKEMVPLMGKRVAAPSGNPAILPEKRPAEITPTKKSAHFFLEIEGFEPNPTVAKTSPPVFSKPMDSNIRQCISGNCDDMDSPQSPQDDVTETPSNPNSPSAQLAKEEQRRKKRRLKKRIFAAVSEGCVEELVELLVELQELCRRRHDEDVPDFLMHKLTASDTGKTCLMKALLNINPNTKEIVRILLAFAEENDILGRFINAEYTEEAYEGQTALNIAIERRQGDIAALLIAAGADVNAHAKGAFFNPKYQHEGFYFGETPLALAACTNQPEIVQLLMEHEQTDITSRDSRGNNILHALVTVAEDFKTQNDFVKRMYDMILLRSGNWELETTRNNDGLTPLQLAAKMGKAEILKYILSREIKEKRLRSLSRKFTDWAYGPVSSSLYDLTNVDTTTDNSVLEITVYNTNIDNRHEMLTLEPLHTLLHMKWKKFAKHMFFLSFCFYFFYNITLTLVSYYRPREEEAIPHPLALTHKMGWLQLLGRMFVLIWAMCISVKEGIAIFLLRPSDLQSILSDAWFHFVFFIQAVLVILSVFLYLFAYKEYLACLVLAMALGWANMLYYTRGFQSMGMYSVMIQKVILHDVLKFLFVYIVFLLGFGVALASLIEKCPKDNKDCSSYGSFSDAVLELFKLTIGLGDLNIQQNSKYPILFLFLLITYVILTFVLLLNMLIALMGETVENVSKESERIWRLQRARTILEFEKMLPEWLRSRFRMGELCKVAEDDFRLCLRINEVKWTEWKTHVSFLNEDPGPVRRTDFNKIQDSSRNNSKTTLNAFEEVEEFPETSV
In short: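 HEK293 cells stably expressing human TRPV3 (I25V variant), plated the day before in DMEM + 10% FBS at 37 °C, 5% CO2. Calcium 4 dye loaded in Ca/Mg-free HEPES D-PBS pH 7.4 for 1–2 h at room temperature. Compound dilutions added with 3 min baseline, then 2-APB at 60 µM final; Ca2+ flux read 3 min on FLIPR. Kb from at least duplicates, averaged across independent runs.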

Rattus norvegicus [4] = organism: Rattus norvegicus; experiment: Cardiotoxicity in rat assessed as increase in mean arterial pressure; type: toxicity, organism-based, Artery; settings: in vivo
[5] = molecular target: T2, Nuclear receptor subfamily 1 group I member 2 (Homo sapiens, UniProt O75469); experiment: Activation of human PXR; type: ADME; settings: human
T2 sequence (O75469 whole entry): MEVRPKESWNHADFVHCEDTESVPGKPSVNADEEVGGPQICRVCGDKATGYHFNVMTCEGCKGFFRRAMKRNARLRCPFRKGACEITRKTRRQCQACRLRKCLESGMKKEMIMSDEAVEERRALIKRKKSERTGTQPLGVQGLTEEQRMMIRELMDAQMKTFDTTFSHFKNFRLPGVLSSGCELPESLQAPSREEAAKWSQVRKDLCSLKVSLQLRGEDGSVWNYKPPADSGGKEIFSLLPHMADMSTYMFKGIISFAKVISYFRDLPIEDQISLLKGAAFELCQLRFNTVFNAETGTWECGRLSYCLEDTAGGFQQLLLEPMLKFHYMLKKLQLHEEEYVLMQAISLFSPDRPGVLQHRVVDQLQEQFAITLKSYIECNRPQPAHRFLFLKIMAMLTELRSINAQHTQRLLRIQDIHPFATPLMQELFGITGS

Rattus norvegicus [6] = organism: Rattus norvegicus; experiment: Cardiotoxicity in rat assessed as increase in cardiac contractility at plasma concentration of 4.7 ug/ml; type: toxicity, organism-based

SMILES | CL free (Liver microsome [1]) [mL/min/kg] | CL free (Liver microsome [2]) [mL/min/kg] | Kb [3] [nM] | Activity (Rattus norvegicus [4]) | Activity [5] | Activity (Rattus norvegicus [6])
O[C@H](c1ccccn1)[C@@]1(c2ccc(Cl)c(Cl)c2)CCO1 | 1000 | 217 | 380 | – | – | –
O[C@H](c1ncccn1)C1(c2ccc(Cl)c(Cl)c2)CCC1 | 833 | 267 | 370 | – | – | –
C[C@@]1(c2ccc(OC(F)(F)F)cc2)C[C@@](O)(c2ccccn2)CO1 (single isomer, unassigned) | 333 | 67 | 1120 | – | – | –
CC(O)(c1ccccn1)C1(c2ccc(Cl)c(Cl)c2)CCC1 (racemic) | 6330 | 1670 | 3400 | – | – | –
CN1CC(c2ccc(C(F)(F)F)cc2)(C(O)c2ccccn2)C1 (stereo unspecified) | 120 | 50 | 6630 | – | – | –
O[C@H](c1ccccn1)[C@]1(c2ccc(C(F)(F)F)cc2)C[C@@H](O)C1 | 50 | 33 | 1870 | Non-toxic | Not Active | Non-toxic
OC(c1ncccc1F)C1(c2ccc(Cl)c(Cl)c2)CCC1 (racemic) | 3000 | 833 | 610 | – | – | –
O[C@H](c1ccccn1)C1(c2ccc(Cl)c(Cl)c2)CC(F)(F)C1 | 850 | 250 | 80 | – | – | –
OC(c1ccccn1)C1(c2ccc(Cl)c(Cl)c2)CCOC1 (stereo unspecified) | 983 | 417 | 630 | – | – | –
C[C@]1(O)C[C@](c2ccnc(C(F)(F)F)c2)([C@H](O)c2ccccn2)C1 | 83 | 67 | 500 | Non-toxic | Not Active | Non-toxic
O[C@H](c1ccccn1)[C@]1(c2ccc(Cl)c(Cl)c2)CCCO1 | – | – | 470 | – | – | –
O[C@H](c1ccccn1)C1(c2ccc(OC(F)(F)F)cc2)CCC1 | 1050 | 333 | 140 | – | – | –
C[C@]1(O)C[C@](c2cc(C(F)(F)F)ccn2)([C@@H](O)c2ccccn2)C1 | 100 | 33 | > 9100 | Non-toxic | Not Active | Non-toxic
O[C@H](c1ccccn1)[C@]1(c2cccc(OC(F)(F)F)c2)C[C@@H](O)C1 | 217 | 120 | 80 | Non-toxic | Not Active | Non-toxic
OC(c1ccccn1)C1(c2ccc(C(F)(F)F)cc2)CNC1 (stereo unspecified) | 50 | 33 | 6680 | – | – | –
C[C@]1(O)C[C@](c2ccc(OC(F)(F)F)cc2)([C@H](O)c2ccccn2)C1 | 100 | 50 | 1510 | Non-toxic | Not Active | Non-toxic
OC(c1ccc(F)cn1)C1(c2ccc(Cl)c(Cl)c2)CCC1 (racemic) | 3170 | 767 | 910 | – | – | –
C[C@]1(c2ccc(OC(F)(F)F)cc2)C[C@@](O)(c2ccccn2)CO1 | 150 | 120 | 2460 | – | – | –
OC(c1cc(F)ccn1)C1(c2ccc(Cl)c(Cl)c2)CCC1 (racemic) | 3850 | 533 | 640 | – | – | –

SMILES | CL free (Liver microsome [1]) [mL/min/kg] | CL free (Liver microsome [2]) [mL/min/kg] | Kb [3] [nM] | Activity (Rattus norvegicus [4]) | Activity [5] | Activity (Rattus norvegicus [6])
OC(c1ccccn1)C1(c2ccccc2OC(F)(F)F)CCC1 (racemic) | 1830 | 1230 | 550 | – | – | –
O[C@H](c1ccccn1)[C@]1(c2ccc(Cl)c(Cl)c2)CCO1 | 50 | 67 | 150 | – | – | –
C[C@]1(O)C[C@@](c2ccc(OC(F)(F)F)cc2)([C@@H](O)c2ccccn2)C1 | 100 | 50 | > 10400 | Non-toxic | Not Active | Non-toxic
O[C@H](c1ccccn1)[C@]1(c2cccc(C(F)(F)F)c2)C[C@@H](O)C1 | 100 | 50 | 210 | Non-toxic | Not Active | Non-toxic
O[C@H](c1ccccn1)[C@@]1(c2ccc(Cl)c(Cl)c2)CCCO1 | 2980 | 383 | 43 | – | – | –
OC(c1ncccn1)C1(c2ccc(OC(F)(F)F)cc2)CCC1 (racemic) | 483 | 100 | 1540 | – | – | –
C[C@@]1(c2ccc(OC(F)(F)F)cc2)C[C@](O)(c2ccccn2)CO1 | 383 | 217 | 1710 | – | – | –
O[C@H](c1ccccn1)[C@]1(c2cccc(C(F)(F)F)c2)C[C@H](O)C1 | 183 | 130 | 90 | Non-toxic | Not Active | Non-toxic
O[C@H](c1ccccn1)[C@]1(c2ccnc(C(F)(F)F)c2)C[C@H](O)C1 | 50 | 33 | 60 | Non-toxic | Not Active | Non-toxic
O[C@]1(c2ccccn2)CC[C@@H](c2ccc(C(F)(F)F)cc2)C1 | 7670 | 383 | 130 | – | – | –
C[C@]1(O)C[C@](c2ccc(C(F)(F)F)cc2)([C@H](O)c2ccccn2)C1 | 100 | 33 | 4790 | Non-toxic | Not Active | Non-toxic
O[C@H](c1ccccn1)[C@]1(c2cc(C(F)(F)F)ccn2)C[C@H](O)C1 | 50 | 33 | 270 | Non-toxic | Not Active | Non-toxic
C[C@]1(O)C[C@](c2cccc(C(F)(F)F)c2)([C@H](O)c2ccccn2)C1 | 67 | 33 | 1550 | Non-toxic | Not Active | Non-toxic
OC(c1ccccn1)C1(c2ccc(Cl)c(Cl)c2)COC1 (stereo unspecified) | 417 | 130 | 7370 | – | – | –
O[C@H](c1ccccn1)[C@]1(c2cccc(OC(F)(F)F)c2)C[C@H](O)C1 | 120 | 150 | 40 | Non-toxic | Not Active | Non-toxic
O[C@H](c1ccccn1)C1(c2cccc(OC(F)(F)F)c2)CCC1 | 1720 | 2220 | 80 | – | – | –
O[C@@]1(c2ccccn2)CC[C@@H](c2ccc(C(F)(F)F)cc2)C1 | 2520 | 150 | 240 | – | – | –
O[C@]1(c2ccccn2)CC[C@H](c2ccc(C(F)(F)F)cc2)C1 | 1430 | 333 | 540 | – | – | –
O[C@@]1(c2ccccn2)CC[C@H](c2ccc(C(F)(F)F)cc2)C1 | 350 | 400 | 610 | – | – | –
